Published values pooled from the literature.
Lines come from different studies, so protocols differ. pIC50: −log10 of the molar value.

With `COc1cc2c3c(n(CCCn4ccnc4)c(=O)c2cc1OC)-c1nc2c(cc1C3=O)OCO2` the pIC50 was 6.69 (Raji; cell growth or viability; MTS; 72 h).
`CC(C)c1ccccc1[C@@H]1CCCN1C1CC2(CCN(c3ccc(C(=O)NS(=O)(=O)c4ccc(NC[C@H]5CC[C@](C)(O)CC5)c([N+](=O)[O-])c4)c(Oc4cnc5[nH]ccc5c4)c3)CC2)C1` has a pIC50 of 8.19 (DOHH-2; cell growth or viability; ATP luminescence; 48 h).
`O=C(CCO)NCc1ccccc1` gave a pIC50 of 4.31 (DH82; PGE2 release; inhibitor; ELISA; 24 h; LPS-stimulated).
`COc1ccc(-c2cc(-c3cc(OC)ccc3OC)c3c(=O)[nH]c(=O)[nH]c3n2)cc1` gave a pIC50 of 4.93 (HCT-116; cell growth or viability; MTT; 48 h).
`NC(=O)c1ccncc1` gave a pIC50 of less than 3.70 (DH82; NO release; inhibitor; Griess; 24 h; LPS-stimulated).
With `C=C(F)C(=O)N1CCN(c2nc(OC[C@@H]3CCCN3C)nc3c2CCN(c2cccc4cccc(Cl)c24)C3)C[C@@H]1CC#N` the pIC50 was less than 6.00 (AGS; cell growth or viability; ATP luminescence; 3D culture).
The pIC50 of `NCCC(=O)NCc1ccccc1` is reported as 3.91 (DH82; PGE2 release; inhibitor; ELISA; 24 h; LPS-stimulated).
`COc1cc2c3c(n(CCCN4CCOCC4)c(=O)c2cc1OC)-c1nc2c(cc1C3=O)OCO2` has a pIC50 of 6.43 (Raji; cell growth or viability; MTS; 72 h).
`COc1ccc(-c2cc(-c3ccccc3Cl)c3c(=O)n(C)c(=O)n(C)c3n2)cc1` gave a pIC50 of 4.85 (HCT-116; cell growth or viability; MTT; 48 h).
The pIC50 of `CCCOc1nc(-c2cccc(O)c2)cc(-c2cc3cc(Cl)ccc3nc2N2CCOCC2)c1C#N` is reported as 6.61 (NFS-60; cell growth or viability; MTT; 72 h).
`COc1cc2c(cc1OC)-c1cc3ccc(OC)c(OCCN)c3c[n+]1CC2` has a pIC50 of less than 4.10 (PC-9; cell growth or viability; MTT; 72 h).
`Nc1n[nH]c2nc(-c3cccc(O)c3)cc(-c3cc4cc(Cl)ccc4nc3N3CCOCC3)c12` gave a pIC50 of 6.80 (NFS-60; cell growth or viability; MTT; 72 h).
`C=CC(=O)N1CCN(c2nc(=O)n(-c3c(C)ccnc3C(C)C)c3nc(-c4c(O)cccc4F)c(F)cc23)[C@@H](C)C1` gave a pIC50 of less than 5.00 (PC-9; cell growth or viability; ATP luminescence).
`COCCC(=O)NCc1ccccc1` has a pIC50 of 3.90 (DH82; PGE2 release; inhibitor; ELISA; 24 h; LPS-stimulated).
`Cc1nc2cccc(N)c2c(=O)n1C1CCC(=O)NC1=O` (stereo not drawn) has a pIC50 of greater than 6.48 (NCI-H929; cell growth or viability; CCK-8; 96 h).
With `Nc1n[nH]c2nc(-c3cccc(O)c3)cc(-c3cc4ccccc4nc3N3CCOCC3)c12` the pIC50 was 7.19 (NFS-60; cell growth or viability; MTT; 72 h).
For `O=C(CCNNC(=O)c1ccncc1)NCc1ccccc1`, the pIC50 was less than 3.70 (DH82; NO release; inhibitor; Griess; 24 h; LPS-stimulated).
With `COc1cc2c3c(n(CCCNC(C)C)c(=O)c2cc1OC)-c1nc2c(cc1C3=O)OCO2` the pIC50 was 6.74 (Raji; cell growth or viability; MTS; 72 h).
